Read-outs that look alike come from different tables or passages of the source.
Tests used:
Type in all cases: cell-based
[1] = test system: HCT-116; test: MTT cytotoxicity assay, HCT-116 cells; conditions: read-out: IC50 (μM) HCT-116
Method in brief: (§1)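 Cells were grown in DMEM with 10% FBS and 1% penicillin/streptomycin at 37 °C under 5% CO₂, then seeded at 1 × 10⁴ cells/well. After 24 h they received the test compound at 0, 2.5, 5, 10, 20 and 40 μM for 72 h, with doxorubicin as positive control. MTT (5 mg/mL stock) was added for 4 h, formazan dissolved in DMSO for 10 min, A570 read, and IC50 calculated.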

[2] = test system: HUVEC; test: MTT cytotoxicity assay, normal cell line HUVEC; conditions: read-out: IC50 (μM) HUVEC, 72 h
[3] = test system: HepG2; test: MTT cytotoxicity assay, HepG2 cells; conditions: read-out: IC50 (μM) HepG2
Method in brief: as §1

[4] = test system: HeLa; test: MTT cytotoxicity assay, HeLa cells; conditions: 72 h; for IC50: read-out: IC50 (μM) HeLa
Method in brief: as §1

[5] = test system: MCF-7; test: MTT cytotoxicity assay, MCF-7 cells; conditions: for IC50: read-out: IC50 (μM) MCF-7
Method in brief: as §1

[6] = test system: MDA-MB-231; test: MTT cytotoxicity assay, MDA-MB-231 cells; conditions: read-out: IC50 (μM) MDA-MB-231
Method in brief: as §1

[7] = test system: MCF-7 cells; test: Annexin V/PI double staining flow cytometry, MCF-7; conditions: MCF-7, 1 μM, 48 h (positive control)
[8] = test system: HeLa cells; test: Annexin V/PI double staining flow cytometry, HeLa; conditions: 1 μM, 48 h (positive control)
[9] = test system: GFP-LC3-HeLa cells; test: Autophagy detection using GFP-LC3 expression in HeLa cells; conditions: 25 μM, 24 h, observation control
Method in brief: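 HeLa cells stably expressing GFP-LC3, grown in 24-well plates, were exposed to the test compound for 24 h, either at 10 μM for screening or at 2.5, 5, 10 and 20 μM. Chloroquine phosphate at 25 μM served as the observation control. GFP-LC3 puncta were imaged by fluorescence microscopy, and dots per cell were counted.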

Row | Molecule | IC50 ([1]; Homo sapiens, HCT-116, 72 h) | IC50 ([2]; Homo sapiens, HUVEC) | IC50 ([3]; Homo sapiens, HepG2, 72 h) | IC50 ([4]; Homo sapiens) | IC50 ([5]; Homo sapiens, MCF7, 72 h) | IC50 ([6]; Homo sapiens, MDA-MB-231, 72 h) | further results
1 | 3,9-dihydroxypterocarp-6a-en [Compound 17] | – | – | – | – | – | – | IC50 ([1]; MTT, 72 h, means ± SEM (n = 3)): 39.7 ± 2.06 µM; IC50 ([2]; normal cell line, MTT, compounds at 50 μM, means ± SEM (n = 3)): > 50 µM; IC50 ([3]; MTT, 72 h, means ± SEM (n = 3)): 34.2 ± 1.87 µM; IC50 ([4]; MTT, means ± SEM (n = 3)): 36.1 ± 7.34 µM; IC50 ([5]; MTT, 72 h, means ± SEM (n = 3)): 30.3 ± 1.32 µM; IC50 ([6]; MTT, 72 h, means ± SEM (n = 3)): 36.8 ± 5.61 µM
2 | COc1cc2c(c(OC)c1OC)-c1ccc(OC)c(=O)cc1[C@@H](NC(C)=O)CC2 [Colchicine, colchicine] | – | – | – | – | – | – | apoptosis rate (early + late apoptotic cells) [7]: 38.01%; apoptosis rate (early + late apoptotic cells) [8]: 45.62%
3 | COc1cc(OC)c(-c2coc3c(CC=C(C)C)c(OC)c(OC)cc3c2=O)cc1OC [Compound 4, 8-(γ, γ-dimethylallyl)-6,7,2′,4′,5′-pentamethoxyisoflavone] | 8.61 ± 0.72 µM | > 50 µM | 8.74 ± 0.83 µM | 7.86 ± 1.21 µM | 18.5 ± 0.51 µM | 15.8 ± 2.15 µM | growth inhibition of HeLa cells (primary screening) ([4]; 50 μM, MTT): most active; growth inhibition of MCF-7 cells (primary screening) ([5]; 50 μM, 72 h, MTT): most active
4 | COc1cc(-c2coc3c(CC=C(C)C)c(OC)c(OC)c(O)c3c2=O)c(OC)cc1O [Compound 5, 8-(γ, γ-dimethylallyl)-5,4′-dihydroxy-6,7,2′,5′-tetramethoxyisoflavone] | 25.9 ± 0.85 µM | > 50 µM | 31.6 ± 2.06 µM | 35.7 ± 3.91 µM | 35.1 ± 1.44 µM | 27.6 ± 4.54 µM | –
5 | COc1cccc2c1C(=O)c1c(O)c3c(c(O)c1C2=O)C[C@@](O)(C(=O)CO)C[C@@H]3O[C@H]1C[C@H](N)[C@H](O)[C@H](C)O1 [Doxorubicin, reference compound] | 0.03 ± 0.003 µM | 0.04 ± 0.005 µM | 0.02 ± 0.002 µM | 0.03 ± 0.001 µM | 0.02 ± 0.003 µM | 0.03 ± 0.002 µM | –
6 | CCN(CC)CCCC(C)Nc1ccnc2cc(Cl)ccc12 (centres unmarked) [chloroquine phosphate] | – | – | – | – | – | – | GFP-LC3 dots (autophagosomes) [9]: obvious increase in the GFP-LC3 dots

From article PMC6626068 (Journal of Advanced Research, 2019)
